From ChEMBL document CHEMBL3352443, “Synthesis of new heterocyclic lupeol derivatives as nitric oxide and pro-inflammatory cytokine inhibitors” (Bioorg Med Chem Lett, 2014)

Columns and labels:
[1] = tested on: RAW264.7; assay: Antiinflammatory activity in mouse RAW264.7 cells assessed as inhibition of LPS-induced NO production incubated for 1 hr prior to LPS challenge measured after 24 hrs by Griess method; assay type: functional, cell-based
Method in brief: (§1)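 NO release was measured in LPS-stimulated macrophages, and IC50 values were derived from it. Data are mean ± SD of three separate experiments, each run in triplicate.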

[2] = Antiinflammatory activity in mouse J774A1 cells assessed as inhibition of LPS-induced NO production incubated for 1 hr prior to LPS challenge measured after 24 hrs by Griess method; assay type: functional, cell-based; settings: J774.A1; method in brief: as §1
[3] = Cytotoxicity against mouse RAW264.7 cells assessed as cell viability at IC50 by MTT assay relative to control; assay type: cell-based; settings: read-out: Activity
[4] = Cytotoxicity against mouse J774A1 cells assessed as cell viability at IC50 by MTT assay relative to control; assay type: cell-based, J774.A1; settings: read-out: Activity
[5] = Antiinflammatory activity in mouse J774A1 cells assessed as inhibition of LPS-induced TNF-alpha production at 20 ug/ml incubated for 1 hr prior to LPS challenge measured after 6 hrs by sandwich ELISA relative to control; assay type: functional; settings: J774.A1
Method in brief: (§2)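 Compounds were tested at 20 µg/mL on LPS-stimulated cells. TNF-α and IL-1β released into the medium were quantified with an ELISA kit following the kit protocol and expressed as % inhibition. Data are mean ± SD of three separate experiments, each run in triplicate.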

[6] = Antiinflammatory activity in mouse J774A1 cells assessed as inhibition of LPS-induced IL-1beta production at 20 ug/ml incubated for 1 hr prior to LPS challenge measured after 12 hrs by sandwich ELISA relative to control; assay type: functional; settings: J774.A1; method in brief: as §2
[7] = tested on: RAW264.7; assay: Antiinflammatory activity in mouse RAW264.7 cells assessed as inhibition of LPS-induced IL-1beta production at 20 ug/ml incubated for 1 hr prior to LPS challenge measured after 12 hrs by sandwich ELISA relative to control; assay type: functional; method in brief: as §2
[8] = tested on: RAW264.7; assay: Antiinflammatory activity in mouse RAW264.7 cells assessed as inhibition of LPS-induced TNF-alpha production at 20 ug/ml incubated for 1 hr prior to LPS challenge measured after 6 hrs by sandwich ELISA relative to control; assay type: functional; method in brief: as §2

## C=C(C)[C@@H]1CC[C@]2(C)CC[C@]3(C)[C@H](CC[C@@H]4[C@@]5(C)CC/C(=N\O)C(C)(C)[C@@H]5CC[C@]43C)[C@@H]12
[1]
  IC50: 46 µM
[2]
  IC50: 44.6 µM
[3]
  viability: 95.7%
[4]
  viability: 93.6%

## C=C(C=O)[C@@H]1CC[C@]2(C)CC[C@]3(C)[C@H](CC[C@@H]4[C@@]5(C)CC[C@H](O)C(C)(C)[C@@H]5CC[C@]43C)[C@@H]12
[1]
  IC50: 42.9 µM
[2]
  IC50: 37 µM
[3]
  viability: 95.2%
[4]
  viability: 92.1%

## C=C(C)[C@@H]1CC[C@]2(C)CC[C@]3(C)[C@H](CC[C@@H]4[C@@]5(C)CC[C@H](OC(=O)CC(C)(C)C(=O)O)C(C)(C)[C@@H]5CC[C@]43C)[C@@H]12
[1]
  IC50: 39.2 µM
[2]
  IC50: 42.6 µM
[3]
  viability: 87.6%
[4]
  viability: 83.6%

## C=C(C)[C@@H]1CC[C@]2(C)CC[C@]3(C)[C@H](CC[C@@H]4[C@@]5(C)CC[C@H](N(O)c6ccccc6)C(C)(C)[C@@H]5CC[C@]43C)[C@@H]12
[1]
  IC50: 48.7 µM
[2]
  IC50: 47.7 µM
[3]
  viability: 79.3%
[4]
  viability: 82.5%

## C=C(C)[C@@H]1CC[C@]2(C)CC[C@]3(C)[C@H](CC[C@@H]4[C@@]5(C)CC[C@H](OC(=O)CCC(=O)O)C(C)(C)[C@@H]5CC[C@]43C)[C@@H]12
[1]
  IC50: 39.2 µM
[2]
  IC50: 39.3 µM
[3]
  viability: 91.3%
[4]
  viability: 90.1%

## C=C(C)[C@@H]1CC[C@]2(C)CC[C@]3(C)[C@H](CC[C@@H]4[C@@]5(C)CCC(=S)C(C)(C)[C@@H]5CC[C@]43C)[C@@H]12
[1]
  IC50: 36.2 µM
[2]
  IC50: 36.3 µM
[3]
  viability: 94.3%
[4]
  viability: 91.9%

## C=C(C)[C@@H]1CC[C@]2(C)CC[C@]3(C)[C@H](CC[C@@H]4[C@@]5(C)Cc6c([nH]c7ccccc67)C(C)(C)[C@@H]5CC[C@]43C)[C@@H]12
[1]
  IC50: 31.7 µM
[2]
  IC50: 31.7 µM
[3]
  viability: 91.8%
[4]
  viability: 90.3%

## C=C(C)[C@@H]1CC[C@]2(C)CC[C@]3(C)[C@H](CC[C@@H]4[C@@]5(C)Cc6c([nH]c7ccc(C)cc67)C(C)(C)[C@@H]5CC[C@]43C)[C@@H]12
[1]
  IC50: 27.8 µM
[2]
  IC50: 28.6 µM
[3]
  viability: 89.3%
[4]
  viability: 87%

## C=C(C)[C@@H]1CC[C@]2(C)CC[C@]3(C)[C@H](CC[C@@H]4[C@@]5(C)Cc6c([nH]c7c(C)ccc(C)c67)C(C)(C)[C@@H]5CC[C@]43C)[C@@H]12
[1]
  IC50: 25.9 µM
[2]
  IC50: 23.2 µM
[5]
  inhibition at 20 µg/mL: 31.1%
[3]
  viability: 93.2%
[6]
  inhibition at 20 µg/mL: 17.2%
[7]
  inhibition at 20 µg/mL: 22.8%
[4]
  viability: 91.5%
[8]
  inhibition at 20 µg/mL: 32.8%

## C=C(C)[C@@H]1CC[C@]2(C)CC[C@]3(C)[C@H](CC[C@@H]4[C@@]5(C)Cc6c([nH]c7c(CC)cccc67)C(C)(C)[C@@H]5CC[C@]43C)[C@@H]12
[1]
  IC50: 30.6 µM
[2]
  IC50: 28.6 µM
[5]
  inhibition at 20 µg/mL: 29.4%
[3]
  viability: 91.5%
[6]
  inhibition at 20 µg/mL: 10.1%
[7]
  inhibition at 20 µg/mL: 11.4%
[4]
  viability: 91.7%
[8]
  inhibition at 20 µg/mL: 39.1%

## C=C(C)[C@@H]1CC[C@]2(C)CC[C@]3(C)[C@H](CC[C@@H]4[C@@]5(C)Cc6c([nH]c7ccc(F)cc67)C(C)(C)[C@@H]5CC[C@]43C)[C@@H]12
[1]
  IC50: 41.7 µM
[2]
  IC50: 41.7 µM
[3]
  viability: 95.2%
[4]
  viability: 92.1%

## C=C(C)[C@@H]1CC[C@]2(C)CC[C@]3(C)[C@H](CC[C@@H]4[C@@]5(C)Cc6c([nH]c7ccc(Cl)cc67)C(C)(C)[C@@H]5CC[C@]43C)[C@@H]12
[1]
  IC50: 35.6 µM
[2]
  IC50: 33.2 µM
[3]
  viability: 93.3%
[4]
  viability: 92.7%

## C=C(C)[C@@H]1CC[C@]2(C)CC[C@]3(C)[C@H](CC[C@@H]4[C@@]5(C)Cc6c([nH]c7ccc(Br)cc67)C(C)(C)[C@@H]5CC[C@]43C)[C@@H]12
[1]
  IC50: 23.9 µM
[2]
  IC50: 18.4 µM
[5]
  inhibition at 20 µg/mL: 31.5%
[3]
  viability: 91.4%
[6]
  inhibition at 20 µg/mL: 16.2%
[7]
  inhibition at 20 µg/mL: 19.7%
[4]
  viability: 90.8%
[8]
  inhibition at 20 µg/mL: 39.2%

## C=C(C)[C@@H]1CC[C@]2(C)CC[C@]3(C)[C@H](CC[C@@H]4[C@@]5(C)Cc6c([nH]c7ccc(I)cc67)C(C)(C)[C@@H]5CC[C@]43C)[C@@H]12
[1]
  IC50: 22.6 µM
[2]
  IC50: 25.2 µM
[5]
  inhibition at 20 µg/mL: 37%
[3]
  viability: 95.2%
[6]
  inhibition at 20 µg/mL: 17.3%
[7]
  inhibition at 20 µg/mL: 22.9%
[4]
  viability: 93.3%
[8]
  inhibition at 20 µg/mL: 42.3%

## C=C(C)[C@@H]1CC[C@]2(C)CC[C@]3(C)[C@H](CC[C@@H]4[C@@]5(C)Cc6nccnc6C(C)(C)[C@@H]5CC[C@]43C)[C@@H]12
[1]
  IC50: 32.4 µM
[2]
  IC50: 32.4 µM
[3]
  viability: 95.2%
[4]
  viability: 93.3%

## C=C(C)[C@@H]1CC[C@]2(C)CC[C@]3(C)[C@H](CC[C@@H]4[C@@]5(C)CC[C@H](OC(C)=O)C(C)(C)[C@@H]5CC[C@]43C)C12 (single isomer, unassigned) [LUPENYL ACETATE]
[1]
  IC50: 36.7 µM
[2]
  IC50: 33.2 µM
[3]
  viability: 80.3%
[4]
  viability: 83.5%

## COc1cc(/C=C/C(=O)CC(=O)/C=C/c2ccc(O)c(OC)c2)ccc1O [CURCUMIN]
[1]
  IC50: 11 µM
[2]
  IC50: 18.5 µM

## COC(=O)[C@@H](N)CCCNC(=N)N[N+](=O)[O-] [L-NAME]
[1]
  IC50: 69.2 µM
[2]
  IC50: 73.2 µM

## C=C(C)[C@@H]1CC[C@]2(C)CC[C@]3(C)[C@H](CC[C@@H]4[C@@]5(C)CCC(=O)C(C)(C)[C@@H]5CC[C@]43C)[C@@H]12 [LUPENONE]
[1]
  IC50: 38.5 µM
[2]
  IC50: 38.8 µM
[3]
  viability: 89.6%
[4]
  viability: 87.7%

## C=C(C)[C@@H]1CC[C@]2(C)CC[C@]3(C)[C@H](CC[C@@H]4[C@@]5(C)CC[C@H](O)C(C)(C)[C@@H]5CC[C@]43C)[C@@H]12 [LUPEOL]
[1]
  IC50: 37.3 µM
[2]
  IC50: 34.5 µM
[3]
  viability: 87.3%
[4]
  viability: 88.3%
